Lung fibro prol – blocks proliferation of human lung fibroblasts; LL 47 human lung fibroblast viability, ATP luminescence; active compounds read low; viability, % at 10 µM; actives 1.1% (n = 85,000); AID 719;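 active = viability at or below 50% in the single dose screen; inactive = viability above 50%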;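 also: compound exposure lasted 72 h before the ATP readout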
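test system = LL 47 human lung fibroblasts | amount = 1,150 fibroblasts seeded per well | medium = 15% FBS in IMEM | times = overnight cell rest, 72 h compound treatment at 37 °C | measured by = CellTiter-Glo luminescence measuring cellular ATP | read-out = viability percentage against median untreated-cell control | benchmarks = cell-only wells, no compound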
HUVEC inhibit – human endothelial cell proliferation inhibition | actives 1.1% (n = 86,000) | HUVEC proliferation, CellTiter-Glo luminescence, 72 h; active compounds read low | viability, % at 10 µM (by protocol);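 active = viability at or below 30%; inactive = viability above 30%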
PTK2B oligo ant – blocks oligomerization of human Pyk2 in cells; Q14289; Q293 cells, Pyk2 FERM NanoBiT luminescence; active compounds read low; z-score (the deposit names both 25 µM and 10 µM); actives 0.83% (n = 99,000);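 active = Z-score of -3 or lower, scaled per plate to the spread of control and sample wells; inactive = z-score above -3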;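 also: negative z-score means lost luminescence so less FERM oligomerization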
H69AR growth 86K – blocks growth of human H69AR lung tumor cells | H69AR lung tumor viability, ATP luminescence, 72 h; active compounds read low | AID 598 | actives 6% (n = 85,000) | viability, % at 10 µM;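 active = viability at or below 40%; inactive = viability above 40%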;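 also: multidrug resistant small cell line overexpressing MRP-1 efflux transporter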
Jurkat viability – cytotoxicity toward Jurkat cells; inhibition, % at 4 µM; Jurkat E6.1 viability, ATP luminescence, 48 h; AID 463; actives 1.2% (n = 56,000);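 active = inhibition above the mean inhibition of all tested compounds plus 3 SD, cut at about 28% in these data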
cytoskel mod – alters cytoskeleton assembly in HUVEC cells. HUVEC TNFa F-actin phalloidin imaging, high content. inhibition, % at 2 µM. actives 0.18% (n = 91,000). AID 836;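 active = inhibition above the batch mean plus 3 SD and confirmed as a hit by visual image inspection, cut at about 30% in these data, passing the limit was not always enough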
Large screens that a line does not name were inactive. Rows were chosen to be rich in hits. Some 6% of all compounds tested hit in one or more screens of this group.

CCC(C)(C)n1nnnc1C(c1cc2cc(C)cc(C)c2[nH]c1=O)N1CCCC1 (centres undefined)	none (no result: Lung fibro prol, HUVEC inhibit, H69AR growth 86K, cytoskel mod)
Cc1csc(Sc2ccc([N+](=O)[O-])cc2C(=O)OCC(=O)NC(=O)NC(C)(C)C)n1	none (no result: Lung fibro prol, HUVEC inhibit, H69AR growth 86K, Jurkat viability)
O=C(Nc1nnc(-c2ccccc2Cl)o1)c1ccco1	none
Cc1ccc(C(=O)NCCCn2ccnc2)cn1	cytoskel mod 30.2 (no result: Jurkat viability)
CCCn1c(NC(=O)c2cccc(C)c2C)nc2ccccc21	H69AR growth 86K 25 (no result: Jurkat viability)
COc1ccc(-c2cc(C(F)(F)F)nc(N3CCN(c4ccc(F)cc4)CC3)n2)cc1OC	H69AR growth 86K 17 (no result: Jurkat viability)
NC(=S)Nc1ccc(Oc2ccc(NC(N)=S)cc2)cc1	none (no result: Lung fibro prol, HUVEC inhibit, H69AR growth 86K, Jurkat viability)
O=c1cc(C(Cl)(Cl)Cl)oc2c1ccc1ccccc12	none (no result: Lung fibro prol, HUVEC inhibit, H69AR growth 86K, Jurkat viability)
CCCN1C(=O)C(O)(C2CC(=O)CC(C)(C)O2)c2ccccc21 (centres undefined)	H69AR growth 86K 23
COc1cc(NCCCCCCCN)c2ncccc2c1	Lung fibro prol 23, HUVEC inhibit 3.1 (no result: Jurkat viability)
O=C(Nc1nc2ccccc2[nH]1)c1ccccc1	H69AR growth 86K 32 (no result: Jurkat viability)
COC(=O)c1[nH]c2cc(OC)ccc2c1NC(=O)CN1CCN(c2cccc(C)c2)C(C)C1 (centres undefined)	H69AR growth 86K 15 (no result: Jurkat viability)
CC1(C)C(c2ccccc2)=[N+]([O-])CN1O	H69AR growth 86K 34 (no result: Lung fibro prol)
CCOC(=O)C1=C(C)Nc2ccccc2N=C1NC(=O)Cc1ccc(OC)cc1	none (no result: Lung fibro prol, HUVEC inhibit, H69AR growth 86K, Jurkat viability, cytoskel mod)
Cc1ccc(/C=C2/SC(=S)N(CC(=O)Nc3ncc(Cc4ccc(C)cc4)s3)C2=O)cc1	H69AR growth 86K 4.0 (no result: Jurkat viability)
Cc1ccc(Cl)cc1N1CCN(S(=O)(=O)c2ccc3c(c2)OCCO3)CC1	PTK2B oligo ant -4.2
O=C(C(c1ccccc1)c1ccccc1)N1CCN(Cc2ccc(Br)cc2)CC1	H69AR growth 86K 36 (no result: Jurkat viability)
COc1ccc(CN2CCN(S(=O)(=O)c3ccc(F)cc3)CC2)cc1OC	none
COC(=O)c1nn2c(C(F)(F)F)cc(-c3ccc(Br)o3)nc2c1Br	H69AR growth 86K 33 (no result: Jurkat viability)
O=C(Nc1ccc(-c2nc3ccccc3o2)cc1)C1CCCO1 (centres undefined)	none
O=C(NCC1(c2ccccc2)CCCC1)C(=O)N1CCOCC1	none (no result: Jurkat viability)
COc1ccc(Cn2cc3c(-c4ccc(F)cc4)nnc-3c3cc(OC)c(OC)cc32)cc1	Lung fibro prol 2.2, HUVEC inhibit 2.3, H69AR growth 86K 1.3 (no result: PTK2B oligo ant, Jurkat viability)
CCS(=O)(=O)c1ccc2c(c1)N(S(C)(=O)=O)CC(C(=O)NC1CC1)O2 (centres undefined)	none (no result: Lung fibro prol, HUVEC inhibit, H69AR growth 86K, Jurkat viability)
C/C(N)=C(/C#N)C(=O)CSc1nnc(NC(C)C)s1	none
COc1ccc(NC(=O)c2cnn3c(C(F)(F)F)cc(-c4ccco4)nc23)cc1OC	none
COc1cc(C(=O)N2CCN(c3ccc([N+](=O)[O-])cc3)CC2)ccc1OCc1c(C)noc1C	H69AR growth 86K 38 (no result: Jurkat viability, cytoskel mod)
CCc1nnc(NC(=O)C(C)N2C(=O)C3C4C=CC(C4)C3C2=O)s1 (centres undefined)	none
COc1ccc(C(=O)Cn2c(Br)nc3c2c(=O)n(C)c(=O)n3C)cc1OC	none (no result: Jurkat viability)
CCN(CC(=O)N1CCCCCC1)S(=O)(=O)c1ccc(Cl)cc1	none (no result: H69AR growth 86K)
Nc1nc(OCC(F)(F)F)cc(Oc2ccccc2F)n1	PTK2B oligo ant -3.8, H69AR growth 86K 36 (no result: Lung fibro prol)
Cc1ccc(C2(c3ccc(C)cc3)CC2C(=O)Nc2ccc([N+](=O)[O-])cc2O)cc1 (centres undefined)	PTK2B oligo ant -3.4 (no result: Lung fibro prol, HUVEC inhibit, H69AR growth 86K, Jurkat viability)
CC(C)C(=O)NC(c1ccco1)c1ccc2cccnc2c1O (centres undefined)	Lung fibro prol 14, HUVEC inhibit 2.1, H69AR growth 86K 1.9, Jurkat viability 90
COc1ccc(CC(=O)Nc2ccc(-c3nc4cc(C)ccc4o3)c(O)c2)cc1OC	Lung fibro prol 40
O=C(Nc1ccccc1)Nc1ccc(S(=O)(=O)N2CCCCC2)cc1	H69AR growth 86K 13
O=C(Nc1ccc2c(c1)OCO2)c1cnn2c(C(F)(F)F)cc(-c3ccco3)nc12	H69AR growth 86K 27
COc1cccc(-c2nc(N3CCCCC3C)c3ccccc3n2)c1O (centres undefined)	H69AR growth 86K 37.9 (no result: Jurkat viability)
Cc1cccc(N(CC(=O)NC2CCCCC2)C(=O)c2c(C)noc2C)c1	none (no result: Jurkat viability)
CC1CCC(C(C)C)C(OC(=O)CSc2n[nH]c(=O)[nH]c2=O)C1 (centres undefined)	none (no result: cytoskel mod)

Assay outcomes: PubChem, several laboratories
